Experimental data: ChEMBL document CHEMBL4689842, “EUbOPEN Chemogenomics Library wave 1” (2021)

Columns and labels:
U2OS = test: Multiplex assay against U2OS; format: toxicity, cell-based; conditions: human
Procedure, shortened: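 Live cells were stained at seeding with Hoechst33342, BioTracker Green Microtubule Cytoskeleton Dye, MitoTracker Red and Annexin V Alexa Fluor 680, then imaged on a CQ1 microscope at 37°C and 5% CO2 after compound addition. CellPathfinder machine-learning gating split cells into Hoechst high-intensity objects or normal cells. Normal cells were split into healthy, pyknosed or fragmented nuclei, and pyknosed cells into mitotic or apoptotic. Tubulin, mitochondrial-mass and membrane-permeability phenotypes are per cents of healthy-nucleus cells.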

HEK-293T = test: Incucyte cell viability with HEK293T; format: toxicity, cell-based; conditions: human, 10 µM, compound concentration 10 uM; note: filed as whole numbers so only -1 and 0 and 1 occur
[1] = 12 h, 1 µM, compound concentration 1 uM, replicate 1
[2] = 12 h, 1 µM, compound concentration 1 uM, replicate 2
[3] = 12 h, 10 µM, compound concentration 10 uM, replicate 1
[4] = 12 h, 10 µM, compound concentration 10 uM, replicate 2
[5] = 24 h, 1 µM, compound concentration 1 uM, replicate 1
[6] = 24 h, 1 µM, compound concentration 1 uM, replicate 2
[7] = 24 h, 10 µM, compound concentration 10 uM, replicate 1
[8] = 24 h, 10 µM, compound concentration 10 uM, replicate 2
[9] = 0 h, replicate number 1, timepoint 0 hours
[10] = 6 h, replicate number 1, timepoint 6 hours
[11] = 12 h, replicate number 1, timepoint 12 hours
[12] = 18 h, replicate number 1, timepoint 18 hours
[13] = 24 h, replicate number 1, timepoint 24 hours

Cc1ccc(NC(=O)Nc2cc(C(F)(F)F)ccc2F)cc1Nc1ccc2c(c1)NC(=O)/C2=C\c1ccc[nH]1
Population Apoptotic (%) (U2OS; [1]): 32% | Population Fragmented Nuclei (%) (U2OS; [1]): 15% | Population Healthy Nuclei (%) (U2OS; [1]): 66% | Population Hoechst High Intensity Objects (%) (U2OS; [1]): 2% | Population Membrane Permeable-Phenotype (%) (U2OS; [1]): 87% | Population Mitochondria Different-Phenotype (%) (U2OS; [1]): 7% | Population Mitotic Cells (%) (U2OS; [1]): 68% | Population Normal (%) (U2OS; [1]): 97% | Population Pyknosed Nuclei (%) (U2OS; [1]): 18% | Population Tubulin-Different-Phenotype (%) (U2OS; [1]): 65% | Total Cell Count (U2OS; [1]): 153 | Population Apoptotic (%) (U2OS; [2]): 33% | Population Fragmented Nuclei (%) (U2OS; [2]): 24% | Population Healthy Nuclei (%) (U2OS; [2]): 57% | Population Hoechst High Intensity Objects (%) (U2OS; [2]): 12% | Population Membrane Permeable-Phenotype (%) (U2OS; [2]): 91% | Population Mitochondria Different-Phenotype (%) (U2OS; [2]): 18% | Population Mitotic Cells (%) (U2OS; [2]): 66% | Population Normal (%) (U2OS; [2]): 87% | Population Pyknosed Nuclei (%) (U2OS; [2]): 17% | Population Tubulin-Different-Phenotype (%) (U2OS; [2]): 59% | Total Cell Count (U2OS; [2]): 88 | Population Apoptotic (%) (U2OS; [3]): 22% | Population Fragmented Nuclei (%) (U2OS; [3]): 2% | Population Healthy Nuclei (%) (U2OS; [3]): 91% | Population Hoechst High Intensity Objects (%) (U2OS; [3]): 2% | Population Membrane Permeable-Phenotype (%) (U2OS; [3]): 11% | Population Mitochondria Different-Phenotype (%) (U2OS; [3]): 22% | Population Mitotic Cells (%) (U2OS; [3]): 77% | Population Normal (%) (U2OS; [3]): 97% | Population Pyknosed Nuclei (%) (U2OS; [3]): 6% | Population Tubulin-Different-Phenotype (%) (U2OS; [3]): 27% | Total Cell Count (U2OS; [3]): 204 | Population Apoptotic (%) (U2OS; [4]): 66% | Population Fragmented Nuclei (%) (U2OS; [4]): 8% | Population Healthy Nuclei (%) (U2OS; [4]): 87% | Population Hoechst High Intensity Objects (%) (U2OS; [4]): 11% | Population Membrane Permeable-Phenotype (%) (U2OS; [4]): 5% | Population Mitochondria Different-Phenotype (%) (U2OS; [4]): 29% | Population Mitotic Cells (%) (U2OS; [4]): 33% | Population Normal (%) (U2OS; [4]): 88% | Population Pyknosed Nuclei (%) (U2OS; [4]): 3% | Population Tubulin-Different-Phenotype (%) (U2OS; [4]): 19% | Total Cell Count (U2OS; [4]): 147 | Population Apoptotic (%) (U2OS; [5]): 75% | Population Fragmented Nuclei (%) (U2OS; [5]): 14% | Population Healthy Nuclei (%) (U2OS; [5]): 52% | Population Membrane Permeable-Phenotype (%) (U2OS; [5]): 85% | Population Mitochondria Different-Phenotype (%) (U2OS; [5]): 11% | Population Mitotic Cells (%) (U2OS; [5]): 25% | Population Pyknosed Nuclei (%) (U2OS; [5]): 32% | Population Tubulin-Different-Phenotype (%) (U2OS; [5]): 36% | Total Cell Count (U2OS; [5]): 205 | Population Apoptotic (%) (U2OS; [6]): 76% | Population Fragmented Nuclei (%) (U2OS; [6]): 31% | Population Healthy Nuclei (%) (U2OS; [6]): 44% | Population Hoechst High Intensity Objects (%) (U2OS; [6]): 4% | Population Membrane Permeable-Phenotype (%) (U2OS; [6]): 94% | Population Mitochondria Different-Phenotype (%) (U2OS; [6]): 12% | Population Mitotic Cells (%) (U2OS; [6]): 23% | Population Normal (%) (U2OS; [6]): 95% | Population Pyknosed Nuclei (%) (U2OS; [6]): 23% | Population Tubulin-Different-Phenotype (%) (U2OS; [6]): 53% | Total Cell Count (U2OS; [6]): 118 | Population Apoptotic (%) (U2OS; [7]): 26% | Population Fragmented Nuclei (%) (U2OS; [7]): 2% | Population Healthy Nuclei (%) (U2OS; [7]): 89% | Population Hoechst High Intensity Objects (%) (U2OS; [7]): 1% | Population Membrane Permeable-Phenotype (%) (U2OS; [7]): 8% | Population Mitochondria Different-Phenotype (%) (U2OS; [7]): 22% | Population Mitotic Cells (%) (U2OS; [7]): 73% | Population Normal (%) (U2OS; [7]): 98% | Population Pyknosed Nuclei (%) (U2OS; [7]): 7% | Population Tubulin-Different-Phenotype (%) (U2OS; [7]): 31% | Total Cell Count (U2OS; [7]): 302 | Population Apoptotic (%) (U2OS; [8]): 16% | Population Fragmented Nuclei (%) (U2OS; [8]): 6% | Population Healthy Nuclei (%) (U2OS; [8]): 87% | Population Hoechst High Intensity Objects (%) (U2OS; [8]): 8% | Population Membrane Permeable-Phenotype (%) (U2OS; [8]): 7% | Population Mitochondria Different-Phenotype (%) (U2OS; [8]): 32% | Population Mitotic Cells (%) (U2OS; [8]): 83% | Population Normal (%) (U2OS; [8]): 91% | Population Pyknosed Nuclei (%) (U2OS; [8]): 5% | Population Tubulin-Different-Phenotype (%) (U2OS; [8]): 18% | Total Cell Count (U2OS; [8]): 205 | Growth Rate (HEK-293T; [9]): 0 | Growth Rate (HEK-293T; [10]): 0 | Growth Rate (HEK-293T; [11]): 0 | Growth Rate (HEK-293T; [12]): 0 | Growth Rate (HEK-293T; [13]): 0

CCOC(=O)CCNc1cc(N2CCc3ccccc3CC2)nc(-c2ccccn2)n1
Population Apoptotic (%) (U2OS; [1]): 37% | Population Fragmented Nuclei (%) (U2OS; [1]): 7% | Population Healthy Nuclei (%) (U2OS; [1]): 85% | Population Hoechst High Intensity Objects (%) (U2OS; [1]): 3% | Population Membrane Permeable-Phenotype (%) (U2OS; [1]): 14% | Population Mitochondria Different-Phenotype (%) (U2OS; [1]): 40% | Population Mitotic Cells (%) (U2OS; [1]): 62% | Population Normal (%) (U2OS; [1]): 96% | Population Pyknosed Nuclei (%) (U2OS; [1]): 6% | Population Tubulin-Different-Phenotype (%) (U2OS; [1]): 30% | Total Cell Count (U2OS; [1]): 244 | Population Apoptotic (%) (U2OS; [2]): 45% | Population Fragmented Nuclei (%) (U2OS; [2]): 4% | Population Healthy Nuclei (%) (U2OS; [2]): 86% | Population Hoechst High Intensity Objects (%) (U2OS; [2]): 8% | Population Membrane Permeable-Phenotype (%) (U2OS; [2]): 13% | Population Mitochondria Different-Phenotype (%) (U2OS; [2]): 27% | Population Mitotic Cells (%) (U2OS; [2]): 54% | Population Normal (%) (U2OS; [2]): 91% | Population Pyknosed Nuclei (%) (U2OS; [2]): 9% | Population Tubulin-Different-Phenotype (%) (U2OS; [2]): 23% | Total Cell Count (U2OS; [2]): 141 | Population Apoptotic (%) (U2OS; [3]): 46% | Population Fragmented Nuclei (%) (U2OS; [3]): 7% | Population Healthy Nuclei (%) (U2OS; [3]): 82% | Population Hoechst High Intensity Objects (%) (U2OS; [3]): 5% | Population Membrane Permeable-Phenotype (%) (U2OS; [3]): 11% | Population Mitochondria Different-Phenotype (%) (U2OS; [3]): 32% | Population Mitotic Cells (%) (U2OS; [3]): 53% | Population Normal (%) (U2OS; [3]): 94% | Population Pyknosed Nuclei (%) (U2OS; [3]): 10% | Population Tubulin-Different-Phenotype (%) (U2OS; [3]): 34% | Total Cell Count (U2OS; [3]): 133 | Population Apoptotic (%) (U2OS; [4]): 40% | Population Fragmented Nuclei (%) (U2OS; [4]): 3% | Population Healthy Nuclei (%) (U2OS; [4]): 92% | Population Hoechst High Intensity Objects (%) (U2OS; [4]): 9% | Population Membrane Permeable-Phenotype (%) (U2OS; [4]): 9% | Population Mitochondria Different-Phenotype (%) (U2OS; [4]): 29% | Population Mitotic Cells (%) (U2OS; [4]): 60% | Population Normal (%) (U2OS; [4]): 90% | Population Pyknosed Nuclei (%) (U2OS; [4]): 3% | Population Tubulin-Different-Phenotype (%) (U2OS; [4]): 26% | Total Cell Count (U2OS; [4]): 126 | Population Apoptotic (%) (U2OS; [5]): 33% | Population Fragmented Nuclei (%) (U2OS; [5]): 5% | Population Healthy Nuclei (%) (U2OS; [5]): 91% | Population Hoechst High Intensity Objects (%) (U2OS; [5]): 1% | Population Membrane Permeable-Phenotype (%) (U2OS; [5]): 11% | Population Mitochondria Different-Phenotype (%) (U2OS; [5]): 36% | Population Mitotic Cells (%) (U2OS; [5]): 66% | Population Normal (%) (U2OS; [5]): 98% | Population Pyknosed Nuclei (%) (U2OS; [5]): 3% | Population Tubulin-Different-Phenotype (%) (U2OS; [5]): 36% | Total Cell Count (U2OS; [5]): 264 | Population Apoptotic (%) (U2OS; [6]): 16% | Population Fragmented Nuclei (%) (U2OS; [6]): 8% | Population Healthy Nuclei (%) (U2OS; [6]): 87% | Population Hoechst High Intensity Objects (%) (U2OS; [6]): 10% | Population Membrane Permeable-Phenotype (%) (U2OS; [6]): 10% | Population Mitochondria Different-Phenotype (%) (U2OS; [6]): 28% | Population Mitotic Cells (%) (U2OS; [6]): 83% | Population Normal (%) (U2OS; [6]): 89% | Population Pyknosed Nuclei (%) (U2OS; [6]): 4% | Population Tubulin-Different-Phenotype (%) (U2OS; [6]): 23% | Total Cell Count (U2OS; [6]): 146 | Population Apoptotic (%) (U2OS; [7]): 64% | Population Fragmented Nuclei (%) (U2OS; [7]): 7% | Population Healthy Nuclei (%) (U2OS; [7]): 83% | Population Hoechst High Intensity Objects (%) (U2OS; [7]): 5% | Population Membrane Permeable-Phenotype (%) (U2OS; [7]): 7% | Population Mitochondria Different-Phenotype (%) (U2OS; [7]): 37% | Population Mitotic Cells (%) (U2OS; [7]): 35% | Population Normal (%) (U2OS; [7]): 94% | Population Pyknosed Nuclei (%) (U2OS; [7]): 8% | Population Tubulin-Different-Phenotype (%) (U2OS; [7]): 13% | Total Cell Count (U2OS; [7]): 181 | Population Apoptotic (%) (U2OS; [8]): 81% | Population Fragmented Nuclei (%) (U2OS; [8]): 4% | Population Healthy Nuclei (%) (U2OS; [8]): 88% | Population Hoechst High Intensity Objects (%) (U2OS; [8]): 7% | Population Membrane Permeable-Phenotype (%) (U2OS; [8]): 8% | Population Mitochondria Different-Phenotype (%) (U2OS; [8]): 36% | Population Mitotic Cells (%) (U2OS; [8]): 18% | Population Normal (%) (U2OS; [8]): 92% | Population Pyknosed Nuclei (%) (U2OS; [8]): 7% | Population Tubulin-Different-Phenotype (%) (U2OS; [8]): 9% | Total Cell Count (U2OS; [8]): 165 | Growth Rate (HEK-293T; [9]): 1 | Growth Rate (HEK-293T; [10]): 0 | Growth Rate (HEK-293T; [11]): 0 | Growth Rate (HEK-293T; [12]): 0 | Growth Rate (HEK-293T; [13]): 0
